From ChEMBL document CHEMBL5058577, “EUbOPEN Chemogenomics Library 2 (Multiplex)” (2022)

Test system: U2OS
Test: Multiplex assay against U2OS
Type: toxicity, cell-based
Settings: human
Summary of the method: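 Cells were classed with CellPathfinder machine-learning gating, first as Hoechst high-intensity objects or normal cells, then (normal cells) as healthy, pyknosed or fragmented nuclei, and finally (pyknosed cells) as mitotic or apoptotic. Staining of live cells at seeding used Hoechst33342, BioTracker Green Microtubule Cytoskeleton Dye, MitoTracker Red and Annexin V Alexa Fluor 680, with imaging on a CQ1 microscope at 37°C and 5% CO2 after compound addition. Tubulin, mitochondrial-mass and membrane-permeability phenotypes are per cents of healthy-nucleus cells.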

[1] = 12 h, 1 µM, compound concentration 1 uM, replicate 1
[2] = 12 h, 1 µM, compound concentration 1 uM, replicate 2
[3] = 12 h, 10 µM, compound concentration 10 uM, replicate 1
[4] = 12 h, 10 µM, compound concentration 10 uM, replicate 2
[5] = 24 h, 1 µM, compound concentration 1 uM, replicate 1
[6] = 24 h, 1 µM, compound concentration 1 uM, replicate 2
[7] = 24 h, 10 µM, compound concentration 10 uM, replicate 1
[8] = 24 h, 10 µM, compound concentration 10 uM, replicate 2
[9] = 48 h, 1 µM, compound concentration 1 uM, replicate 1
[10] = 48 h, 1 µM, compound concentration 1 uM, replicate 2
[11] = 48 h, 10 µM, compound concentration 10 uM, replicate 1
[12] = 48 h, 10 µM, compound concentration 10 uM, replicate 2

COc1cc(OC2CCN(C(C)=O)CC2)ccc1C(=O)N1CCC(N2C(=O)OCc3ccccc32)CC1
Population Apoptotic (%) [1]: 50% | Population Fragmented Nuclei (%) [1]: 22% | Population Healthy Nuclei (%) [1]: 67% | Population Hoechst High Intensity Objects (%) [1]: 0% | Population Membrane Permeable-Phenotype (%) [1]: 5% | Population Mitochondria Different-Phenotype (%) [1]: 3% | Population Mitotic Cells (%) [1]: 50% | Population Normal (%) [1]: 99% | Population Pyknosed Nuclei (%) [1]: 9% | Population Tubulin-Different-Phenotype (%) [1]: 3% | Total Cell Count [1]: 233 | Population Apoptotic (%) [2]: 66% | Population Fragmented Nuclei (%) [2]: 20% | Population Healthy Nuclei (%) [2]: 69% | Population Membrane Permeable-Phenotype (%) [2]: 11% | Population Mitochondria Different-Phenotype (%) [2]: 7% | Population Mitotic Cells (%) [2]: 33% | Population Tubulin-Different-Phenotype (%) [2]: 8% | Total Cell Count [2]: 130 | Population Apoptotic (%) [3]: 72% | Population Fragmented Nuclei (%) [3]: 23% | Population Healthy Nuclei (%) [3]: 62% | Population Hoechst High Intensity Objects (%) [3]: 6% | Population Membrane Permeable-Phenotype (%) [3]: 18% | Population Mitochondria Different-Phenotype (%) [3]: 6% | Population Mitotic Cells (%) [3]: 27% | Population Normal (%) [3]: 93% | Population Pyknosed Nuclei (%) [3]: 13% | Population Tubulin-Different-Phenotype (%) [3]: 12% | Total Cell Count [3]: 228 | Population Apoptotic (%) [4]: 87% | Population Fragmented Nuclei (%) [4]: 13% | Population Healthy Nuclei (%) [4]: 77% | Population Hoechst High Intensity Objects (%) [4]: 1% | Population Membrane Permeable-Phenotype (%) [4]: 21% | Population Mitochondria Different-Phenotype (%) [4]: 10% | Population Mitotic Cells (%) [4]: 12% | Population Normal (%) [4]: 98% | Population Pyknosed Nuclei (%) [4]: 9% | Population Tubulin-Different-Phenotype (%) [4]: 13% | Total Cell Count [4]: 85 | Population Apoptotic (%) [5]: 82% | Population Fragmented Nuclei (%) [5]: 20% | Population Healthy Nuclei (%) [5]: 71% | Population Hoechst High Intensity Objects (%) [5]: 1% | Population Membrane Permeable-Phenotype (%) [5]: 3% | Population Mitochondria Different-Phenotype (%) [5]: 2% | Population Mitotic Cells (%) [5]: 17% | Population Normal (%) [5]: 98% | Population Pyknosed Nuclei (%) [5]: 8% | Population Tubulin-Different-Phenotype (%) [5]: 2% | Total Cell Count [5]: 288 | Population Apoptotic (%) [6]: 76% | Population Fragmented Nuclei (%) [6]: 22% | Population Healthy Nuclei (%) [6]: 68% | Population Membrane Permeable-Phenotype (%) [6]: 7% | Population Mitochondria Different-Phenotype (%) [6]: 5% | Population Mitotic Cells (%) [6]: 23% | Population Tubulin-Different-Phenotype (%) [6]: 3% | Total Cell Count [6]: 163 | Population Apoptotic (%) [7]: 81% | Population Fragmented Nuclei (%) [7]: 21% | Population Healthy Nuclei (%) [7]: 60% | Population Hoechst High Intensity Objects (%) [7]: 5% | Population Membrane Permeable-Phenotype (%) [7]: 9% | Population Mitochondria Different-Phenotype (%) [7]: 9% | Population Mitotic Cells (%) [7]: 18% | Population Normal (%) [7]: 94% | Population Pyknosed Nuclei (%) [7]: 18% | Population Tubulin-Different-Phenotype (%) [7]: 4% | Total Cell Count [7]: 250 | Population Apoptotic (%) [8]: 71% | Population Fragmented Nuclei (%) [8]: 12% | Population Healthy Nuclei (%) [8]: 80% | Population Hoechst High Intensity Objects (%) [8]: 2% | Population Membrane Permeable-Phenotype (%) [8]: 10% | Population Mitochondria Different-Phenotype (%) [8]: 3% | Population Mitotic Cells (%) [8]: 28% | Population Normal (%) [8]: 97% | Population Pyknosed Nuclei (%) [8]: 7% | Population Tubulin-Different-Phenotype (%) [8]: 6% | Total Cell Count [8]: 99 | Population Apoptotic (%) [9]: 80% | Population Fragmented Nuclei (%) [9]: 17% | Population Healthy Nuclei (%) [9]: 77% | Population Hoechst High Intensity Objects (%) [9]: 3% | Population Membrane Permeable-Phenotype (%) [9]: 3% | Population Mitochondria Different-Phenotype (%) [9]: 1% | Population Mitotic Cells (%) [9]: 19% | Population Normal (%) [9]: 96% | Population Pyknosed Nuclei (%) [9]: 5% | Population Tubulin-Different-Phenotype (%) [9]: 2% | Total Cell Count [9]: 388 | Population Apoptotic (%) [10]: 65% | Population Fragmented Nuclei (%) [10]: 23% | Population Healthy Nuclei (%) [10]: 66% | Population Membrane Permeable-Phenotype (%) [10]: 10% | Population Mitochondria Different-Phenotype (%) [10]: 5% | Population Mitotic Cells (%) [10]: 35% | Population Pyknosed Nuclei (%) [10]: 9% | Population Tubulin-Different-Phenotype (%) [10]: 4% | Total Cell Count [10]: 213 | Population Apoptotic (%) [11]: 81% | Population Fragmented Nuclei (%) [11]: 19% | Population Healthy Nuclei (%) [11]: 66% | Population Hoechst High Intensity Objects (%) [11]: 5% | Population Membrane Permeable-Phenotype (%) [11]: 5% | Population Mitochondria Different-Phenotype (%) [11]: 4% | Population Mitotic Cells (%) [11]: 18% | Population Normal (%) [11]: 95% | Population Pyknosed Nuclei (%) [11]: 14% | Population Tubulin-Different-Phenotype (%) [11]: 3% | Total Cell Count [11]: 320 | Population Apoptotic (%) [12]: 100% | Population Fragmented Nuclei (%) [12]: 17% | Population Healthy Nuclei (%) [12]: 78% | Population Hoechst High Intensity Objects (%) [12]: 1% | Population Membrane Permeable-Phenotype (%) [12]: 14% | Population Mitochondria Different-Phenotype (%) [12]: 6% | Population Mitotic Cells (%) [12]: 0% | Population Normal (%) [12]: 98% | Population Pyknosed Nuclei (%) [12]: 3% | Population Tubulin-Different-Phenotype (%) [12]: 8% | Total Cell Count [12]: 130

CN1CCC(C(=O)c2cccc(NC(=O)c3c(F)cc(F)cc3F)n2)CC1
Population Apoptotic (%) [1]: 90% | Population Fragmented Nuclei (%) [1]: 20% | Population Healthy Nuclei (%) [1]: 70% | Population Hoechst High Intensity Objects (%) [1]: 2% | Population Membrane Permeable-Phenotype (%) [1]: 8% | Population Mitochondria Different-Phenotype (%) [1]: 3% | Population Mitotic Cells (%) [1]: 10% | Population Normal (%) [1]: 97% | Population Pyknosed Nuclei (%) [1]: 9% | Population Tubulin-Different-Phenotype (%) [1]: 5% | Total Cell Count [1]: 218 | Population Apoptotic (%) [2]: 57% | Population Healthy Nuclei (%) [2]: 71% | Population Hoechst High Intensity Objects (%) [2]: 1% | Population Membrane Permeable-Phenotype (%) [2]: 9% | Population Mitochondria Different-Phenotype (%) [2]: 11% | Population Mitotic Cells (%) [2]: 42% | Population Normal (%) [2]: 98% | Population Pyknosed Nuclei (%) [2]: 7% | Population Tubulin-Different-Phenotype (%) [2]: 6% | Total Cell Count [2]: 89 | Population Apoptotic (%) [3]: 65% | Population Fragmented Nuclei (%) [3]: 27% | Population Healthy Nuclei (%) [3]: 63% | Population Hoechst High Intensity Objects (%) [3]: 1% | Population Membrane Permeable-Phenotype (%) [3]: 14% | Population Mitochondria Different-Phenotype (%) [3]: 13% | Population Mitotic Cells (%) [3]: 34% | Population Normal (%) [3]: 98% | Population Pyknosed Nuclei (%) [3]: 9% | Population Tubulin-Different-Phenotype (%) [3]: 12% | Total Cell Count [3]: 270 | Population Apoptotic (%) [4]: 64% | Population Fragmented Nuclei (%) [4]: 14% | Population Healthy Nuclei (%) [4]: 68% | Population Membrane Permeable-Phenotype (%) [4]: 15% | Population Mitochondria Different-Phenotype (%) [4]: 18% | Population Mitotic Cells (%) [4]: 35% | Population Pyknosed Nuclei (%) [4]: 16% | Population Tubulin-Different-Phenotype (%) [4]: 15% | Total Cell Count [4]: 103 | Population Apoptotic (%) [5]: 85% | Population Fragmented Nuclei (%) [5]: 22% | Population Healthy Nuclei (%) [5]: 67% | Population Hoechst High Intensity Objects (%) [5]: 2% | Population Membrane Permeable-Phenotype (%) [5]: 4% | Population Mitochondria Different-Phenotype (%) [5]: 3% | Population Mitotic Cells (%) [5]: 14% | Population Normal (%) [5]: 97% | Population Pyknosed Nuclei (%) [5]: 9% | Population Tubulin-Different-Phenotype (%) [5]: 3% | Total Cell Count [5]: 284 | Population Apoptotic (%) [6]: 72% | Population Fragmented Nuclei (%) [6]: 18% | Population Healthy Nuclei (%) [6]: 71% | Population Hoechst High Intensity Objects (%) [6]: 0% | Population Membrane Permeable-Phenotype (%) [6]: 6% | Population Mitochondria Different-Phenotype (%) [6]: 10% | Population Mitotic Cells (%) [6]: 27% | Population Normal (%) [6]: 99% | Population Tubulin-Different-Phenotype (%) [6]: 0% | Total Cell Count [6]: 113 | Population Apoptotic (%) [7]: 82% | Population Fragmented Nuclei (%) [7]: 21% | Population Healthy Nuclei (%) [7]: 68% | Population Hoechst High Intensity Objects (%) [7]: 2% | Population Membrane Permeable-Phenotype (%) [7]: 8% | Population Mitochondria Different-Phenotype (%) [7]: 9% | Population Mitotic Cells (%) [7]: 17% | Population Normal (%) [7]: 97% | Population Pyknosed Nuclei (%) [7]: 9% | Population Tubulin-Different-Phenotype (%) [7]: 5% | Total Cell Count [7]: 298 | Population Apoptotic (%) [8]: 66% | Population Fragmented Nuclei (%) [8]: 15% | Population Hoechst High Intensity Objects (%) [8]: 5% | Population Membrane Permeable-Phenotype (%) [8]: 10% | Population Mitochondria Different-Phenotype (%) [8]: 15% | Population Mitotic Cells (%) [8]: 33% | Population Normal (%) [8]: 94% | Population Pyknosed Nuclei (%) [8]: 15% | Population Tubulin-Different-Phenotype (%) [8]: 10% | Total Cell Count [8]: 126 | Population Apoptotic (%) [9]: 100% | Population Fragmented Nuclei (%) [9]: 17% | Population Healthy Nuclei (%) [9]: 70% | Population Hoechst High Intensity Objects (%) [9]: 2% | Population Membrane Permeable-Phenotype (%) [9]: 4% | Population Mitochondria Different-Phenotype (%) [9]: 1% | Population Mitotic Cells (%) [9]: 0% | Population Normal (%) [9]: 97% | Population Pyknosed Nuclei (%) [9]: 11% | Population Tubulin-Different-Phenotype (%) [9]: 2% | Total Cell Count [9]: 394 | Population Apoptotic (%) [10]: 89% | Population Fragmented Nuclei (%) [10]: 29% | Population Healthy Nuclei (%) [10]: 57% | Population Hoechst High Intensity Objects (%) [10]: 5% | Population Membrane Permeable-Phenotype (%) [10]: 12% | Population Mitochondria Different-Phenotype (%) [10]: 8% | Population Mitotic Cells (%) [10]: 10% | Population Normal (%) [10]: 94% | Population Pyknosed Nuclei (%) [10]: 13% | Population Tubulin-Different-Phenotype (%) [10]: 4% | Total Cell Count [10]: 149 | Population Apoptotic (%) [11]: 85% | Population Fragmented Nuclei (%) [11]: 18% | Population Healthy Nuclei (%) [11]: 69% | Population Hoechst High Intensity Objects (%) [11]: 3% | Population Membrane Permeable-Phenotype (%) [11]: 8% | Population Mitochondria Different-Phenotype (%) [11]: 3% | Population Mitotic Cells (%) [11]: 14% | Population Normal (%) [11]: 96% | Population Pyknosed Nuclei (%) [11]: 12% | Population Tubulin-Different-Phenotype (%) [11]: 3% | Total Cell Count [11]: 398 | Population Fragmented Nuclei (%) [12]: 15% | Population Membrane Permeable-Phenotype (%) [12]: 16% | Population Mitochondria Different-Phenotype (%) [12]: 10% | Population Pyknosed Nuclei (%) [12]: 14% | Population Tubulin-Different-Phenotype (%) [12]: 8% | Total Cell Count [12]: 189
